ATG4B inhibitor: inhibitors of human ATG4B cysteine protease | Q9Y4P1 | 0.51% of 340,000 active | inhibition, % at 8.33 µM | ATG4B cleavage of LC3-PLA2, NBD-HPC fluorescence, 1 h; in the data active = inhibition above about 40%
HTRA1 inhibitor: inhibitors of human serine peptidase HTRA1. Q92743. recombinant HTRA1, FP-rhodamine activity-based probe, fluorescence polarization. inhibition, % at 5.96 µM. 0.5% of 340,000 active; in the data active = inhibition above about 36%
mABHD4 FP: inhibitors of mouse ABHD4 | purified mABHD4, FP-Rh probe fluorescence polarization | 0.54% of 370,000 active | inhibition, % at 8.92 µM | Q8VD66;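 active = inhibition exceeding the mean over every tested compound plus 3 SD, cut at about 30% in these data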
Target sequence (Q8VD66 whole entry, looked up): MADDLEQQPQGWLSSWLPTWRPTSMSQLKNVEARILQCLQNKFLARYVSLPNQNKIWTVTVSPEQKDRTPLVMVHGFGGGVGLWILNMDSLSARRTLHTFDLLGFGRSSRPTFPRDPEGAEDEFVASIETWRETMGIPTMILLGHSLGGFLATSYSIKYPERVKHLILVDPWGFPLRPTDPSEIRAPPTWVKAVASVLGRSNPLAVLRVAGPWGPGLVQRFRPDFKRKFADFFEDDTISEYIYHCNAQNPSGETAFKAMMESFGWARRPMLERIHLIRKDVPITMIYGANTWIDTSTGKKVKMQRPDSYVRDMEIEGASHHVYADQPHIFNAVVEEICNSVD
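Test system: mABHD4 protein | Buffer or medium: HEPES pH 7.0 buffer, 150 mM NaCl, 0.01% Pluronic F-127 | Probe or stimulus: FP-Rh fluorescent activity-based probe, added after compound pre-incubation | Timing: Pre-incubation 45 min, probe exposure 60 min, at 25 °C | Technique: Fluorescence polarization, excitation 525 nm, emission 598 nm, BODIPY TMR filters | Repeats: Single well per compound (singlicate)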
PRMT1 inh: inhibitors of human PRMT1; Q99873; recombinant PRMT1, activity-based probe fluorescence polarization; inhibition, % at 2.79 µM; 1.3% of 370,000 active;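 active = inhibition above about 21% made by adding two undisclosed values, limit read from the data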
Target sequence (Q99873 whole entry, looked up): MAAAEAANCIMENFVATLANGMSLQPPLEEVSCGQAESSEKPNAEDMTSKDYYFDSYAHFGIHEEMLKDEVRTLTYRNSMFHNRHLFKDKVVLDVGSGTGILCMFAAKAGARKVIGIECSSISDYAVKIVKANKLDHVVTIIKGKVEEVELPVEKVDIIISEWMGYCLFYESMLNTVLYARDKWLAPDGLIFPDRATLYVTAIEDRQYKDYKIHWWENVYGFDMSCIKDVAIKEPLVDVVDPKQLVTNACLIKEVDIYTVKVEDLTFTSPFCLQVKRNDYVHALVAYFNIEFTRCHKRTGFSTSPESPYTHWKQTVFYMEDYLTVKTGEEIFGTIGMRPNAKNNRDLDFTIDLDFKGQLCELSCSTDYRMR
TCR-CD3 inh: human TCR-CD3 binding inhibition | TAMRA-labeled TCR probe fluorescence, biochemical | inhibition, % at 9.4 µM | 0.37% of 360,000 active | AID 651800; in the data active = inhibition above about 19%;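 also: recombinant mutant TCR 2C K166C tagged with TAMRA read by polarization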
SIAE primary: blocks human sialic acid acetylesterase. 0.69% of 370,000 active. SIAE FP-Rh probe binding, fluorescence polarization. inhibition, % at 9.66 µM. Q9HAT2;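 active = inhibition above a cutoff: mean of compounds within the control limits plus 3 SD of those, cut at about 17% in these data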
SIAE confirm: confirmation of human SIAE inhibitors | shares compounds with SIAE primary | AID 1117263 | inhibition, % at 9.66 µM | SIAE FP-Rh activity-based probe, fluorescence polarization | 13% of 2,300 active;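 active = mean inhibition of the replicates above the hit cutoff set in the primary screen, cut at about 17% in these data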;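 also: inhibitors lower polarization as more probe stays unbound to SIAE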
Large screens that a line does not name were inactive (follow-up assays come after a bar, where shown). Shown are actives, neighbours in structure and some others; about 2.9% of the full set was active somewhere.

COC(=O)[C@]12C[C@H](CC(=O)NCC34CC5CC(CC(C5)C3)C4)C(=O)N(Cc3cccc4ccccc34)C1=C[C@H](COCc1ccccc1)O[C@@H]2C	none (no result: ATG4B inhibitor, HTRA1 inhibitor, TCR-CD3 inh)
C/C(=N\NC(=O)c1ccccc1[N+](=O)[O-])c1ccc(Br)s1	none
Cc1nn(Cc2ccc(Cl)cc2Cl)c(C)c1NC(=O)c1nc2n(n1)C(C(F)F)CC(C)N2 (configuration not stated)	SIAE primary 31 | SIAE confirm inactive
C[C@H]1[C@@H](C(=O)N2CCCC2)CC(=O)/C(=N/OCc2ccccc2)C[C@@H]1c1ccccc1	none (no result: ATG4B inhibitor, HTRA1 inhibitor, TCR-CD3 inh)
CCCC(=O)N1CCC[C@]2(CC[C@@H](CCC(=O)OCC)O2)C1	none (no result: ATG4B inhibitor, HTRA1 inhibitor, TCR-CD3 inh)
C=CCN1C(=O)[C@H](CC(=O)NCc2ccccc2)[C@@]2(C(=O)OCC)CCCC=C12	none (no result: ATG4B inhibitor, HTRA1 inhibitor, TCR-CD3 inh)
COC(=O)CC[C@H](/C=C/C(=O)OC(C)(C)C)Sc1ccc(C(C)(C)C)cc1	none (no result: ATG4B inhibitor, HTRA1 inhibitor, TCR-CD3 inh)
COc1ccc(C(=O)NC(=S)Nc2cccc3cc(O)ccc23)cc1OC	SIAE primary 28 | SIAE confirm inactive
O=C(Cn1cnc2c(oc3ccccc32)c1=O)c1ccccc1	SIAE primary 18 | SIAE confirm inactive
CC1=C(C(=O)OC(C)C)C(c2ccc(Cl)cc2)n2c(s/c(=C\c3ccc(OCC(=O)O)cc3)c2=O)=N1 (configuration not stated)	none
Cc1ccc(/C=N/NC(=O)c2cccc(S(=O)(=O)Nc3ccccc3Cl)c2)o1	none
O=C(CSc1nncs1)Nc1ccc2[nH]c(=O)[nH]c2c1	SIAE primary 17 | SIAE confirm inactive
O=C(C=Cc1ccccc1O)c1ccccc1O	none
COC(=O)C1CCN(C(=O)COC(=O)CNC(=O)c2ccc(Cl)cc2Cl)CC1	SIAE primary 20 | SIAE confirm inactive
CC(C)c1ccc(Nc2n[nH]c(=S)s2)cc1	none (no result: ATG4B inhibitor, HTRA1 inhibitor)
CCN(CC)c1ccc(/C=N/NC(=O)c2cccc(S(=O)(=O)Nc3ccccc3OC)c2)c(O)c1	HTRA1 inhibitor 36, SIAE primary 35 | SIAE confirm inactive
Cc1cc(C)nc(SCC(=O)NN=Cc2ccc(C)o2)n1	SIAE primary 18 | SIAE confirm inactive
Cc1cc(C)c(NC(=O)C2=COCCO2)c(C)c1	SIAE primary 17 | SIAE confirm inactive
Cn1cnnc1SCC(=O)c1cc2ccccc2oc1=O	SIAE primary 18 | SIAE confirm inactive
CC(C)CN1C(=O)[C@@]2(CC(=O)N(C)C2c2ccccc2)c2cc(-n3cc(-c4ccccc4)nn3)ccc21 (some centres not stated)	none (no result: ATG4B inhibitor, HTRA1 inhibitor, TCR-CD3 inh)
O=C(CN(C(=O)OCC1c2ccccc2-c2ccccc21)[C@@H](Cc1ccccc1)C(=O)O)OCc1ccc(C(=O)NCc2ccccc2)cc1	none (no result: ATG4B inhibitor, HTRA1 inhibitor, TCR-CD3 inh)
C=CCNC(=S)N/N=C/c1ccc(-c2ccc(OC)cc2)o1	SIAE primary 19 | SIAE confirm inactive
CC(C)Cc1nnc(NC(=O)CCC(=O)NCc2ccccc2Cl)s1	SIAE primary 18 | SIAE confirm inactive
O=C1OC(/C(=C\Nc2ccc(F)cc2F)[N+](=O)[O-])c2ccccc21 (configuration not stated)	none
COc1ccc(NC(=O)CSc2nnc3ccc(-c4cccnc4)nn23)cc1OC	SIAE primary 21 | SIAE confirm inactive
CC1=NN(c2ccc(C(=O)O)c(N)c2)C(=O)C1	SIAE primary 18 | SIAE confirm inactive
O=C(N/N=C/c1cccc([N+](=O)[O-])c1)c1nc2ccccc2c(=O)[nH]1	none
COC(=O)COc1ccc(-c2nn(C)c(=O)c3ccccc23)cc1	SIAE primary 20 | SIAE confirm inactive
NS(=O)(=O)c1ccc(N/N=C/c2ccccc2C(=O)O)c([N+](=O)[O-])c1	none
COC(=O)c1ccccc1S(=O)(=O)NC(=O)[C@H]1O[C@@H](n2ccc(=O)[nH]c2=O)[C@H](O)[C@@H]1O	SIAE primary 74 (no result: ATG4B inhibitor, HTRA1 inhibitor) | SIAE confirm 73
O=C(NCc1ccccn1)c1nc(-c2ccc(C(F)(F)F)cc2)no1	none
C/C(=N\NC(=O)c1cc([N+](=O)[O-])cc([N+](=O)[O-])c1)c1ccco1	SIAE primary 18 | SIAE confirm inactive
C=C(C)/C=C1/C(Cc2ccccc2)N(CC2CC2)C(=N)N1C(=O)OCc1ccccc1 (configuration not stated)	none (no result: ATG4B inhibitor, HTRA1 inhibitor, TCR-CD3 inh)
CCCCNC(=O)C[C@H]1C[C@@]2(C(=O)OC)C(=C[C@H](C3CCCC3)O[C@@H]2C)N(Cc2ccco2)C1=O	none (no result: ATG4B inhibitor, HTRA1 inhibitor, TCR-CD3 inh)
O=C(NCC(c1ccco1)N1CCc2ccccc21)c1ccccc1 (configuration not stated)	SIAE primary 23 | SIAE confirm inactive
CC(CCN1CCC(C(O)(c2ccccc2)c2ccccc2)CC1)Oc1cc(F)cc(F)c1 (configuration not stated)	none (no result: ATG4B inhibitor, HTRA1 inhibitor, TCR-CD3 inh)
Cc1ccc(Cl)cc1NC(=O)Cn1c(C)csc1=O	SIAE primary 23 | SIAE confirm inactive
CC(C)(C)c1c(Cl)c(O)c(-c2ccccc2)c(=O)n1-c1ccccc1	SIAE primary 19 (no result: HTRA1 inhibitor) | SIAE confirm inactive
CCOc1ccc2[nH]c3ncccc3c(=O)c2c1	none
NC(=O)c1nsc(C(=O)N(Cc2ccccc2Cl)C(C(=O)NCC2CCCO2)c2ccc(O)cc2)c1N (configuration not stated)	SIAE primary 20 | SIAE confirm inactive
COc1ccc(CSC(=N)N)cc1[N+](=O)[O-]	none
CCCCc1ccc(NC(=S)Nc2ccc(Nc3ccc(OC)cc3)cc2)cc1	SIAE primary 27 | SIAE confirm inactive
O=C(N/N=C/c1ccc(O)cc1O)c1ccc(NC(=O)C2CCCCC2)cc1	SIAE primary 26 | SIAE confirm inactive
Cc1[nH]c2ccccc2c1/C=N/NC(=O)c1cccc(S(=O)(=O)Nc2ccccc2Cl)c1	SIAE primary 37 | SIAE confirm inactive
O=C(CNC(=O)c1ccc(Cl)cc1Cl)OCN1C(=O)c2ccccc2C1=O	SIAE primary 19 | SIAE confirm inactive
Cc1ccc(C(=O)O)cc1[N+](=O)[O-]	none
c1csc(C2=Nn3c(nnc3-c3ccncc3)SC2)c1	SIAE primary 19 | SIAE confirm inactive
COc1cc(S(=O)(=O)NCc2ccccc2)ccc1F	SIAE primary 19 | SIAE confirm inactive
O=C(Nc1cccc([N+](=O)[O-])c1)NC1CCCCN(Cc2ccc(Cl)cc2)C1=O (configuration not stated)	none (no result: ATG4B inhibitor, HTRA1 inhibitor, TCR-CD3 inh)
O=C(O)CCN1CC2([N+](=O)[O-])C=CC(=O)C([N+](=O)[O-])(C1)C2CC(=O)c1ccccc1 (configuration not stated)	SIAE primary 17 | SIAE confirm inactive
